In ChEMBL document CHEMBL1135746, “Structure-activity relationships of the antimalarial agent artemisinin. 7. Direct modification of (+)-artemisinin and in vivo antimalarial screening of new, potential preclinical antimalarial candidates” (J Med Chem, 2002):
Values after ≈ are worked out from the molar mass of the structure shown. Values joined by “and” are separate entries in the source; they are usually repeats but may differ in a detail not shown here. Equal entries are not always repeated.

Experiments:
Plasmodium berghei [1] = assay: (§1) Effective dose ED90 against Plasmodium berghei N in mice (Mus musculus) malaria model after peroral administration; type: functional; settings: po
Plasmodium yoelii [2] = assay: Effective subcutaneous dose ED50 against Plasmodium yoelii sspNS; type: functional; settings: sc
Plasmodium falciparum [3] = assay: Inhibitory activity against Plasmodium falciparum NF54; type: functional, organism-based
Plasmodium falciparum [4] = assay: Inhibitory activity against Plasmodium falciparum K1; type: functional, organism-based
Plasmodium yoelii [5] = assay: Effective dose ED90 against Plasmodium yoelii sspNS on subcutaneous dose; type: functional; settings: sc
Plasmodium berghei [6] = assay: Effective dose ED50 against Plasmodium berghei N in mice (Mus musculus) malaria model after subcutaneous administration; type: functional
Plasmodium falciparum [7] = assay: Inhibitory activity against Plasmodium falciparum D6; type: functional, organism-based
Summary of the method: (§2)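 Parasitized human red blood cells were used in short-term microtitre cultures. Compounds were dissolved in DMSO and diluted 400-fold in culture medium with plasma, giving a starting concentration of at least 12 500 ng/mL. Activity was measured as inhibition of parasite uptake of a radiolabelled nucleic acid precursor.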

Plasmodium berghei [8] = assay: Effective dose ED90 against Plasmodium berghei N in mice (Mus musculus) malaria model after subcutaneous administration; type: functional
Plasmodium falciparum [9] = assay: Inhibitory activity against Plasmodium falciparum W2; type: functional, organism-based; summary of the method: as §2
Plasmodium berghei [10] = assay: Effective dose ED50 against Plasmodium berghei N in mice (Mus musculus) malaria model after peroral administration; type: functional
Plasmodium yoelii [11] = assay: Effective subcutaneous dose ED50 in SSV against Plasmodium yoelii sspNS; type: functional; settings: sc
Plasmodium yoelii [12] = assay: Effective subcutaneous dose ED90 in SSV against Plasmodium yoelii sspNS; type: functional; settings: sc
Plasmodium yoelii [13] = assay: Effective dose after oral administration against Plasmodium yoelii sspNS for 50%inhibition in presence of DMSO; type: functional
Plasmodium yoelii [14] = assay: Effective dose after oral administration against Plasmodium yoelii sspNS for 90%inhibition in presence of DMSO; type: functional
Plasmodium berghei [15] = assay: Antimalarial activity in Plasmodium berghei infected mice (Mus musculus) at 8 mg/kg/day peroral dose; type: functional; settings: route oral
Summary of the method: (§3)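 CD-1 mice (16-18 g), quarantined 2 weeks, then infected with P. berghei (Thompson test). Treatment was given on days 3-5 postinfection. Subcutaneous dosing was a single injection; oral dosing was by gavage of a peanut-oil suspension. Groups of 5 mice were used. Survival was scored out of 5 and parasitemia was followed up to 60 days postinfection.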

Plasmodium berghei [16] = assay: Antimalarial activity in Plasmodium berghei infected mice (Mus musculus) at 32 mg/kg/day peroral dose; type: functional; settings: route oral; summary of the method: as §3
Plasmodium berghei [17] = assay: Antimalarial activity in Plasmodium berghei infected mice (Mus musculus) at 128 mg/kg/day peroral dose; type: functional; settings: route oral; summary of the method: as §3
Plasmodium berghei [18] = assay: Antimalarial activity in Plasmodium berghei infected mice (Mus musculus) at 8 mg/kg/day subcutaneous dose; type: functional; summary of the method: as §3
Plasmodium berghei [19] = assay: Antimalarial activity in Plasmodium berghei infected mice (Mus musculus) at 32 mg/kg/day subcutaneous dose; type: functional; summary of the method: as §3
Plasmodium berghei [20] = assay: Antimalarial activity in Plasmodium berghei infected mice (Mus musculus) after 128 mg/kg/day subcutaneous dose; type: functional; summary of the method: as §3
Plasmodium berghei [21] = assay: as §1; type: functional; settings: po; remark: listed apart in the source
Summary of the method: (§4)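 Peters' 4-day test: two batches of five male random-bred Swiss albino mice (18-22 g) were inoculated i.v. with 2 × 10⁶ P. berghei N-parasitized RBC. Drug was given once daily for four consecutive days. Compounds were dissolved in DMSO, then diluted in water for subcutaneous or oral dosing. Parasitemia was read the day after the last treatment.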

Plasmodium berghei [22] = assay: Effective dose Plasmodium berghei N in mice (Mus musculus) malaria model after subcutaneous administration; type: functional; settings: sc; summary of the method: as §4
Plasmodium berghei [23] = assay: Effective dose ED50 against Plasmodium berghei N and Plasmodium species infected mice (Mus musculus) after peroral dose; type: functional; settings: po; summary of the method: as §4
Plasmodium berghei [24] = assay: Effective dose against Plasmodium berghei N in mice (Mus musculus) malaria model after subcutaneous administration; type: functional; settings: sc; summary of the method: as §4
Plasmodium berghei [25] = assay: Effective dose ED90 against Plasmodium berghei N in mice (Mus musculus) malaria model after oral administration; type: functional; summary of the method: as §4
Plasmodium yoelii [26] = assay: Effective subcutaneous dose ED90 against Plasmodium yoelii sspNS; type: functional; settings: Plasmodium yoelii, sc; read-out: ED90
Plasmodium berghei [27] = assay: Effective dose […] against Plasmodium berghei N in a mice (Mus musculus) malaria model after oral dose; type: functional
[28] = Plasmodium berghei, sc, read-out: ED50
[29] = Plasmodium berghei, sc, read-out: ED90
[30] = Plasmodium berghei, po, read-out: ED50

Structure (SMILES)	ED90 (Plasmodium berghei [1]) [mg/kg]	ED50 (Plasmodium yoelii [2]) [mg/kg]	IC50 (Plasmodium falciparum [3]) [µg/mL]	IC50 (Plasmodium falciparum [4]) [µg/mL]	ED90 (Plasmodium yoelii [5]) [mg/kg]	ED50 (Plasmodium berghei [6]; [28]) [mg/kg]	IC50 (Plasmodium falciparum [7]) [µg/mL]	ED90 (Plasmodium berghei [8]; [29]) [mg/kg]	IC50 (Plasmodium falciparum [9]) [µg/mL]	ED50 (Plasmodium berghei [10]; [30]) [mg/kg]	other results
C[C@@H]1CC[C@H]2[C@@H](CCCc3cccc(F)c3)CO[C@@H]3OC4(C)CC[C@@H]1[C@]32OO4 (single isomer, unassigned)	3.4	0.58	0.0418 (≈ 0.107 µM)	0.0116 (≈ 0.0296 µM)	1	0.46	0.00828 (≈ 0.0212 µM)	0.85	0.0268 (≈ 0.0687 µM)	0.9	
C[C@@H]1CC[C@H]2[C@@H](CCCc3cccc(Cl)c3)CO[C@@H]3OC4(C)CC[C@@H]1[C@]32OO4 (single isomer, unassigned)	8.3	0.6	0.0183 (≈ 0.0449 µM)	0.0101 (≈ 0.0247 µM)	1	0.5	0.00755 (≈ 0.0186 µM)	0.9	0.0216 (≈ 0.0531 µM)	2	
C[C@@H]1CC[C@H]2[C@@H](CCCc3cc(F)cc(F)c3)CO[C@@H]3OC4(C)CC[C@@H]1[C@]32OO4 (single isomer, unassigned)	5.7			0.0032 (≈ 0.00783 µM)		1.3	0.00082 (≈ 0.00201 µM)	2	0.0065 (≈ 0.0159 µM)		ED50 (Plasmodium yoelii [11]): 2.2 mg/kg; ED90 (Plasmodium yoelii [12]): 6.5 mg/kg; ED50 (Plasmodium yoelii [13]): 2.3 mg/kg; ED90 (Plasmodium yoelii [14]): 7.5 mg/kg
C[C@@H]1CC[C@H]2[C@@H](CCCc3ccc(C(F)(F)F)cc3)CO[C@@H]3OC4(C)CC[C@@H]1[C@]32OO4 (single isomer, unassigned)		0.67	0.102 (≈ 0.23 µM)	0.0395 (≈ 0.0898 µM)	1.25	0.44	0.0281 (≈ 0.0639 µM)		0.058 (≈ 0.132 µM)		ED90 (Plasmodium berghei [8]): 0.8 mg/kg and 2.1 mg/kg
C[C@@H]1CC[C@H]2[C@@H](C)C(=O)O[C@@H]3O[C@@]4(C)CC[C@@H]1[C@]32OO4 [ARTEMISININ]											Activity (Plasmodium berghei [15]): 0; Activity (Plasmodium berghei [16]): 0; Activity (Plasmodium berghei [17]): 0; Activity (Plasmodium berghei [18]): 0; Activity (Plasmodium berghei [19]): 3; Activity (Plasmodium berghei [20]): 5
C[C@H]1[C@H](OC(=O)CCC(=O)[O-])O[C@@H]2O[C@@]3(C)CC[C@H]4[C@H](C)CC[C@@H]1[C@@]24OO3.[Na+] [SODIUM ARESUNATE]										2.4	ED90 (Plasmodium berghei [21]): > 10 mg/kg; ED50 (Plasmodium berghei [6]): 0.8 mg/kg and 1.8 mg/kg; ED50 (Plasmodium berghei [22]): > 10 mg/kg; ED90 (Plasmodium berghei [23]): > 10 mg/kg; ED50 (Plasmodium berghei [10]): 1.6 mg/kg; ED90 (Plasmodium berghei [24]): > 10 mg/kg
C[C@@H]1CC[C@H]2[C@@H](CCCc3cccc(C(F)(F)F)c3)CO[C@@H]3OC4(C)CC[C@@H]1[C@]32OO4 (single isomer, unassigned)	4.4	0.6	0.0356 (≈ 0.0808 µM)	0.012 (≈ 0.0272 µM)	1	0.4	0.00848 (≈ 0.0193 µM)	0.75	0.0303 (≈ 0.0688 µM)	1.25	
OC(c1cc(C(F)(F)F)nc2c(C(F)(F)F)cccc12)C1CCCCN1 (stereo not drawn) [MEFLOQUINE]		2.3				1.1		2.3			ED90 (Plasmodium berghei [25]): 5.1 mg/kg; ED90 (Plasmodium yoelii [26]): 6 mg/kg; ED50 (Plasmodium berghei [27]): 3.3 mg/kg
C[C@@H]1CC[C@H]2[C@@H](CCCc3ccc(F)cc3)CO[C@@H]3OC4(C)CC[C@@H]1[C@]32OO4 (single isomer, unassigned)											Activity (Plasmodium berghei [15]): 1; Activity (Plasmodium berghei [16]): 5; Activity (Plasmodium berghei [17]): 5; Activity (Plasmodium berghei [18]): 0; Activity (Plasmodium berghei [19]): 5; Activity (Plasmodium berghei [20]): 5
